A short description of data set [1]: Sedimentation coefficient of the free proteins. It is filed as physicochemical. The note with it: low salt buffer: 5 mM potassium phosphate, pH 7.4, 5 mM NaCl, 8% (w/v) glycerol, 0.5 mM DTT; 20°C, 50 000 rpm. The method, boiled down:
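Sedimentation velocity in double-sector cells, recording 280 nm absorbance versus radial position. Samples were full-length DnaG, DnaG-N (residues 1–433), DnaG-C (434–581) and E. coli SSB. Concentrations came from 280 nm extinction coefficients. Data were evaluated as c(s) distributions in SEDFIT.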

Data set [2] has as its system DnaG-C. Nature of the data set: Isothermal titration calorimetry of DnaG-C with SSB-Carb peptide. In kind it is binding, Escherichia coli. The note with it: for binding (association) constant KA by ITC: model of n identical independent sites.
For data set [3], the system named is DnaG-C. Description: NMR titration. The conditions noted are these: 300 µM 15N-DnaG-C titrated with SSB-Carb, 295 K, 600 MHz. It is filed as binding, Escherichia coli. The method, boiled down: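 15N-DnaG-C in 5 mM potassium phosphate pH 7.4, 5 mM NaCl, 2 mM DTT, 10% D2O. Peptide was added from a 30 mM DMSO stock to final 0, 0.1, 0.3, 0.6 and 1 mM. SOFAST-HMQC spectra used 16 scans. Shift = sqrt[Δδ(1H)² + (Δδ(15N)/10)²], comparing no peptide with 1 mM.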

In data set [4] the test system is SSB. The note with it: low salt conditions; cited from earlier work.
Setting [5] is: 150 mM NaCl, 5 mM potassium phosphate, pH 7.4, 8% (w/v) glycerol, 25°C, SSB-Carb on DnaG-C.

Where “and” joins values, the source holds several entries; their conditions need not be identical. Equal entries are not always repeated.

Consider DnaG: full-length E. coli DnaG primase, for which the “sedimentation coefficient, free protein” value in data set [1] was 3.4 S.
On the same count and under the same terms, for “EcoSSB: Escherichia coli single-stranded DNA-binding protein; concentrations given in tetramers” the value was 3.9 S.
Turning to WMDFDDDIPF [SSB-Carb], the “binding (association) constant KA by ITC” value is 240000 M⁻¹ in data set [2] (5 mM NaCl, 5 mM potassium phosphate, pH 7.4, 8% (w/v) glycerol, 25°C, 1.04 mM SSB-Carb titrated into 46 µM DnaG-C); 74000 M⁻¹ and ~70000 M⁻¹ in data set [2] (150 mM NaCl, 5 mM potassium phosphate, pH 7.4, 8% (w/v) glycerol, 25°C, 1.08 mM SSB-Carb titrated into 46 µM DnaG-C). Further, the “binding enthalpy ΔH by ITC” value in data set [2] (5 mM NaCl, 5 mM potassium phosphate, pH 7.4, 8% (w/v) glycerol, 25°C, SSB-Carb on DnaG-C) was -12.4 kcal/mol; in data set [2] (setting [5]) it was -9.87 kcal/mol. In data set [2] (setting [5]), the “binding stoichiometry n by ITC” value is on record as 0.89. In addition, the “change of affinity on increase of salt concentration” value in data set [2] (from 5 to 150 mM NaCl, DnaG-C/SSB-Carb interaction, ITC) is listed as “decreases the affinity only by a factor of about three”. Besides, the “chemical shift change of W522 side chain of DnaG-C (in words)” value in data set [3] is recorded as “not only the chemical shifts of tryptophan 522 backbone change upon addition of SSB-Carb peptide but also those of the side chain”; in data set [3] (listed as peptide), “strong changes in chemical shift on peptide binding”.
For χ: χ subunit of DNA polymerase III, the “increase in SSB-binding affinity in presence of ssDNA” value in data set [4] was 20 fold.

B1: DnaG-N: amino acid residues 1–433 of DnaG (protein, UniProt P0ABS5 1-433, looked up, fragment)
chain: MAGRIPRVFINDLLARTDIVDLIDARVKLKKQGKNFHACCPFHNEKTPSFTVNGEKQFYHCFGCGAHGNAIDFLMNYDKLEFVETVEELAAMHNLEVPFEAGSGPSQIERHQRQTLYQLMDGLNTFYQQSLQQPVATSARQYLEKRGLSHEVIARFAIGFAPPGWDNVLKRFGGNPENRQSLIDAGMLVTNDQGRSYDRFRERVMFPIRDKRGRVIGFGGRVLGNDTPKYLNSPETDIFHKGRQLYGLYEAQQDNAEPNRLLVVEGYMDVVALAQYGINYAVASLGTSTTADHIQLLFRATNNVICCYDGDRAGRDAAWRALETALPYMTDGRQLRFMFLPDGEDPDTLVRKEGKEAFEARMEQAMPLSAFLFNSLMPQVDLSTPDGRARLSTLALPLISQVPGETLRIYLRQELGNKLGILDDSQLERLMPK
As for B1, the “sedimentation coefficient, free protein” value in data set [1] turned out to be 2.9 S.

B2: DnaG-C: amino acid residues 434–581 of DnaG, C-terminal helicase-binding domain (protein, UniProt P0ABS5 434-581, looked up, fragment)
chain: AAESGVSRPVPQLKRTTMRILIGLLVQNPELATLVPPLENLDENKLPGLGLFRELVNTCLSQPGLTTGQLLEHYRGTNNAATLEKLSMWDDIADKNIAEQTFTDSLNHMFDSLLELRQEELIARERTHGLSNEERLELWTLNQELAKK
modifications: helicase-binding domain
As for B2, in data set [1], the “sedimentation coefficient, free protein” value is 1.4 S.

The values above are taken from publication PMC3632105 (Nucleic Acids Research, 2013).
